Screening data deposited in PubChem BioAssay by several laboratories.
Most compounds without a hit are left out; they make up all but 2.4% or so of the library.
HSV augment: increases HSV replication in cells | maximum fold increase | AID 1956 | 220,000 tested, 0.005% active | HSV replication augmentation in cells, fold increase; in the data active = maximum fold increase above about 1.5; inconclusive = no clear call, values can overlap the other calls; tested in PC3 cells
MT stabilizer: stabilizes microtubules in HeLa cells; HeLa tubulin immunostaining HCS, 24 h; share of cells brighter than vehicle mean+2SD; % tubulin-high responders, % at 10 µM; 200,000 tested, 0.83% active;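 active = plate Z-score above 3 for both tubulin-high and condensed-nucleus cell shares, with cell loss under 80%, at 10 µM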;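 note: anti alpha tubulin signal scored within the nucleus-defined area of each cell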
ROMK primary: human ROMK K+ channel modulation, primary screen. P48048. Tet-inducible ROMK, thallium flux fluorescence; actives lie on both sides. B-score at 10 µM. 130,000 tested, 2% active;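 active = signal ratio slope over the read window, or its plate-corrected B-score, at least 3 SD from the plate mean, either direction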;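 note: B-score of the F/F0 ratio slope over 7 to 12 s after thallium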
Target sequence (P48048 whole entry, looked up): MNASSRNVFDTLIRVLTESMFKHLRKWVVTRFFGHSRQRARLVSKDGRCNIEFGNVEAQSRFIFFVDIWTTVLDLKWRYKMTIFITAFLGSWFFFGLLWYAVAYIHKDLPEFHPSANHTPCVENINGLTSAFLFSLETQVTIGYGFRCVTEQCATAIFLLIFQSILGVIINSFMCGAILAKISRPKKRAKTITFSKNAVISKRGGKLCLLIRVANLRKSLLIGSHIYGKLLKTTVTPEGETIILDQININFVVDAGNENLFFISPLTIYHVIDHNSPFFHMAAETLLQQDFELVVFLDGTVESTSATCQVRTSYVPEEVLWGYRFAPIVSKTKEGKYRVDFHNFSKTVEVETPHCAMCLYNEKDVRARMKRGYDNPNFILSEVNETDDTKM
b-catenin transl: alters nuclear translocation of beta-catenin in HeLa cells. immunofluorescence imaging. nuclear translocation activity, % at 5 µM. 190,000 tested, 0.3% active;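 active = nuclear translocation activity above 50% at 5 µM, with a well cell count of 50 or more; inconclusive = wells under 50 cells across six images, flagged as toxic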;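 note: per-cell ratio of nuclear to cytoplasmic median beta-catenin stain intensity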
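test system = HeLa cells, endogenous beta-catenin | dosing = single 5 µM dose plus 0.02–20 µM confirmation series | times = compound treatment 24 h, 37°C, 5% CO2 | technique = beta-catenin immunofluorescence imaging with DAPI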
Insulin prom inh: TRM-6 insulin promoter activity inhibition; TRM-6 cells (human fetal islet line), insulin promoter-eGFP reporter, imaging; reporter expression induced with tamoxifen; inhibition, % at 2 µM; 130,000 tested, 0.9% active; AID 1273;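 active = inhibition above the mean plus 3 SD, with well images judged a real hit on visual review, cut at about 60% in these data, passing the limit was not always enough; inconclusive = inhibition over the cutoff but images rejected on review; inactive = inhibition not above the cutoff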
ROMK retest: confirmation of human ROMK potassium channel modulators | 3,000 tested, 54% active | AID 1917 | normalized thallium flux (F/F0 slope) at 10 µM | shares compounds with ROMK primary | ROMK thallium flux, fluorescence ratio; stronger effect = lower value;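 active = Flux at 10 µM at least 3 SD below or above vehicle control mean in one or both replicates; inconclusive = no clear call, values can overlap the other calls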
A number is an active result; 0 = inactive; ? = inconclusive; - = not tested or not shown.

SMILES | HSV augment | MT stabilizer | ROMK primary | b-catenin transl | Insulin prom inh | ROMK retest
O=C(NCC1CCCO1)C(c1cccs1)N(Cc1cccs1)C(=O)c1ccc(-c2ccccc2)[nH]1 (stereo unspecified) | 0 | 0 | 0 | 0 | 0 | -
CC(=O)C1(C)OC(N)=C(C#N)C(c2ccccc2)C1(C#N)C#N (stereo unspecified) | 0 | 0 | -3.34 | - | 0 | ?
COc1cc2c(C(=O)N3CCN(c4cccc(Cl)c4)CC3)cn(C)c(=O)c2cc1OC | 0 | 0 | 0 | - | 0 | -
CCN(CC)C(=O)C1CCN(Cc2cccc(OCc3ccccc3)c2)CC1 | 0 | 0 | -3.1 | 0 | - | -
CC1=Nc2ccccc2N=C(NC(=O)CN2CCN(c3ccccc3)CC2)C1c1ccccc1 (stereo unspecified) | 0 | 0 | 3.19 | 0 | - | 0
COC(=O)c1ccc(COC(=O)CCS(=O)(=O)c2ccc(C)cc2)cc1 | 0 | 0 | 0 | 0 | - | -
O=C(COC(=O)c1ccc(S(=O)(=O)N2CCCC2)cc1)NCc1cccs1 | 0 | 0 | 0 | 0 | 0 | -
CCOc1c(Br)cc(/C=C2/SC(=O)N(CC(=O)N3CCCC3)C2=O)cc1OC | - | 0 | 0 | 0 | - | -
CCN(CC)C(=O)c1sc(NC(=O)Cc2cccs2)c(C#N)c1C | 0 | 0 | - | - | 0 | -
CC(=O)NC1C(=O)N(Cc2ccccc2)c2ccc(Br)cc21 (stereo unspecified) | 0 | - | - | 0 | - | -
O=C(CSCc1ccc(F)cc1)NCc1ccc(F)cc1 | 0 | 0 | 3 | 0 | 0 | 0
N#Cc1cc2cc3ccccc3nc2n2c(=O)c3ccccc3nc12 | 0 | 0 | - | 0 | 0 | 0.056
CC1=NOC(=O)/C1=C/c1ccc(N(C)C)cc1 | 0 | 0 | - | 0 | 0 | ?
Cc1ccc(-n2c(C)cc(C3N=C(N)Nc4nc5ccccc5n43)c2C)c(C)c1 (stereo unspecified) | 0 | 0 | - | 0 | - | 0.047
Cc1[nH]c2ccccc2c1/C=C/c1nc2ccccc2c(=O)[nH]1 | 0 | - | 0 | 0 | - | -
O=C(O)c1cn(-c2ccc(F)cc2)c(=O)c2ccccc12 | 0 | 0 | 0 | 0 | - | -
CC1CCC(C(C)C)C(OC(=O)Cn2c(-c3ccc(Cl)cc3)[n+](C)c3ccccc32)C1 (stereo unspecified) | 0 | - | -7.95 | 0 | - | 0.0425
N#C/C(=C\c1ccccc1)c1nc2ncccc2[nH]1 | 0 | 0 | -2.5 | 0 | - | 0.053
CC(C)COC(=O)/C(C#N)=C/c1c[nH]c2ccccc12 | 0 | 0 | - | 0 | - | 0.034
CCN1C(=O)[C@@H]2[C@H](C1=O)[C@@H]1C[C@H]3C(=O)N(CC)C(=O)[C@H]3[C@@H]3C1=C(C(=O)N1C(=O)OC(=NCC4CC4)[C@]31C)[C@@H]2C | 0 | - | - | 0 | - | -
CCC(=O)N/C(N)=N/c1nc(C)c2cc(OC)ccc2n1 | 0 | 0 | - | - | 80.0 | -
O=c1cc(CSc2nnc(COc3ccccc3Cl)o2)nc2sccn12 | 0 | 0 | - | 0 | - | -
CC(=O)/C(=C/c1ccc(N(C)C)cc1)C(=O)c1ccccc1 | 0 | 0 | 0 | 0 | 0 | -
COC(=O)/C(=C/c1cn(C)c2ccccc12)[N+](=O)[O-] | - | 0 | - | 0 | 0 | 0.042
CCOC(=O)N1CCN(S(=O)(=O)c2ccc3c(c2)SCC(=O)N3)CC1 | - | 0 | -4.3 | 0 | - | 0.061
SMILES | HSV augment | MT stabilizer | ROMK primary | b-catenin transl | Insulin prom inh | ROMK retest
O=C(O)COC(=O)C1C(c2ccccc2)C(C(=O)O)C1c1ccccc1 (stereo unspecified) | 0 | 0 | 0 | 0 | - | -
CCOC(=O)C1CCCN(C(=O)c2cnn3c(C(F)F)cc(-c4ccc(C)cc4)nc23)C1 (stereo unspecified) | 0 | 0 | - | - | - | 0
COc1ccccc1CCNCc1ccc(OC)c(OCc2ccccc2)c1 | 0 | 0 | - | 0 | 0 | 0.0646
COc1ccccc1N(C(=O)CNS(=O)(=O)c1ccccc1)C(C(=O)NCc1ccco1)C(C)C (stereo unspecified) | 0 | 0 | - | 0 | - | -
CCOC(=O)c1c(C)n(C)c2ccc(OC)c(NC(=O)CCN3CCC(Cc4ccccc4)CC3)c12 | 0 | - | - | 0 | - | 0.063
COc1ccc(/C=N/Nc2ccc(C(F)(F)F)cc2[N+](=O)[O-])cc1O | 0 | 0 | 0 | 0 | 0 | -
CCOc1ccccc1C1CC(=O)NC2=C1C(=O)CCC2 (stereo unspecified) | 0 | 58 | 4.7 | 0 | - | -
COc1ccc(/C=C/C(=O)CC(O)(c2ccccc2)C(F)(F)F)cc1 (stereo unspecified) | 0 | 0 | - | 0 | 85 | -
CCN(CC)c1ccc(/C=C/C(=O)c2cccnc2)cc1 | 0 | 0 | 0 | 0 | 0 | -
O=C(OCc1ccc(F)cc1)c1ccc2ccccc2n1 | 0 | 0 | 0 | 0 | 0 | -
c1ccc(-c2nc(NCCCn3ccnc3)c3ccccc3n2)cc1 | - | 0 | -3.6 | 0 | 0 | 0.06
O=C(Cn1cc(C(=O)C(F)(F)F)c2ccccc21)N1CCOCC1 | 0 | 0 | 0 | 0 | - | -
O=C1C2CC(O)CN2C(=O)N1c1ccccc1 (stereo unspecified) | 0 | 0 | 0 | 0 | 0 | -
CCN(CC)C(=O)C1CCCN(Cc2cccc(Oc3ccccc3)c2)C1 (stereo unspecified) | 0 | - | 0 | 0 | - | -
COCCOC(=O)c1c(NC(=O)CN2c3ccccc3CC2C)sc(C(N)=O)c1C (stereo unspecified) | 0 | 0 | 2.2 | 0 | - | ?
CCC(c1nnc(SCC(=O)NCCc2ccc(Cl)cc2Cl)o1)N(C)C (stereo unspecified) | 0 | 0 | - | 0 | 0 | -
CCCCOc1ccccc1C1CC(=O)NC2=C1C(=O)CCC2 (stereo unspecified) | - | 48 | 4.7 | 109 | 0 | 0
COc1cccc(CC(NC(C)=O)C(=O)NC2CCN(c3c(Cc4ccccc4)c(C)nc4ncnn34)CC2)c1 (stereo unspecified) | 0 | 0 | 0 | 0 | 0 | 0
CSc1nccc(-c2nn(-c3ccc(C)cc3)ccc2=O)n1 | 0 | 57 | 4.4 | - | 0 | 0
C/C(=N\Nc1ccc([N+](=O)[O-])cc1)c1ccc(O)cc1 | 0 | 0 | -4.5 | 0 | - | 0.053
COc1ccccc1-n1nnnc1SCC(=O)NC1CCCC1 | 0 | 0 | - | 0 | 0 | -
O=C(CN1CCC(c2nc3ccccc3s2)CC1)NCc1cccs1 | 0 | 0 | - | - | 0 | 0.0605
Cc1nn(C)cc1CNC(=O)C1C2CCC(O2)C1C(=O)O (stereo unspecified) | 0 | 0 | 0 | 0 | - | -
N#Cc1c(Nc2ccc(Cl)cc2)s[nH]c1=O | 0 | - | -12 | 0 | - | 0.065
c1ccc(OCCn2cnc3ccccc32)cc1 | 0 | 0 | -2.2 | 0 | 0 | 0.067
SMILES | HSV augment | MT stabilizer | ROMK primary | b-catenin transl | Insulin prom inh | ROMK retest
COc1cccc(CN2C(=O)c3cccc(N)c3C2=O)c1 | 0 | 0 | -2.1 | 0 | 0 | 0.057
CCOc1ccccc1NC(=S)N1CCC(c2nc3ccccc3o2)CC1 | 0 | 0 | 0 | - | - | -
Cc1ccc2c(c1)S/C(=C/c1ccc[n+](CCO)c1)N2C | 0 | 0 | 0 | 0 | 0 | -
O=C(OC(C(=O)NCC1CCCO1)c1ccccn1)c1cccs1 (stereo unspecified) | 0 | 0 | 0 | - | 0 | -
OCCN1CCN(CCCN2c3ccccc3Sc3ccc(C(F)(F)F)cc32)CC1 | 0 | 0 | - | 0 | 0 | -
CCN(CC)C(=O)CSC(Nc1ccc(F)cc1)=C(C#N)C#N | - | - | - | 0 | - | 0.0591
COC(=O)Cc1c(C)c2ccc(OCC(=O)N(C)C)cc2oc1=O | 0 | 0 | 1.4 | - | 0 | 0
